Results on 20 compounds are retold here after ChEMBL document CHEMBL4673184, “Synthesis and biological evaluation of S-lipidated lipopeptides of a connexin 43 channel inhibitory peptide” (RSC Med Chem, 2020).

Calls of active or inactive are those of the source. The rule behind the calls is not given here. Where a SMILES comes first, the peptide text is derived from it. The star is where a group is joined. Ethyl(2-stearoyloxy) = CCCCCCCCCCCCCCCCCC(=O)OCC*; Ethyl(2-palmitoyloxy) = CCCCCCCCCCCCCCCC(=O)OCC*; CH2CH2OBz(4-tBu) = CC(C)(C)c1ccc(C(=O)OCC*)cc1; Ethyl(2-decanoyloxy) = CCCCCCCCCC(=O)OCC*; Ethyl(2-butanoyloxy) = CCCC(=O)OCC*; Ethyl(2-OPiv) = CC(C)(C)C(=O)OCC*

Gap junction alpha-1 protein (Homo sapiens), sequence (P17302 whole entry): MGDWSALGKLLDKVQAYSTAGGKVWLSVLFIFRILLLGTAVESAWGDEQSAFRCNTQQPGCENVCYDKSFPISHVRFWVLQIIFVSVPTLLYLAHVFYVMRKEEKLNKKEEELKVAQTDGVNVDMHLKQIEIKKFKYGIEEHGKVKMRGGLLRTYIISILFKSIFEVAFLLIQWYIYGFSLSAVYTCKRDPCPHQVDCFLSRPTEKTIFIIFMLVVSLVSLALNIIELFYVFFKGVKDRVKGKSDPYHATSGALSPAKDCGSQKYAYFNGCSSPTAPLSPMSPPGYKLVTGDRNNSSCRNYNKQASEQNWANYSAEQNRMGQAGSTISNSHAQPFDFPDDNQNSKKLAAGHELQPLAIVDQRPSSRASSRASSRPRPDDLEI

For this test, the target named is Gap junction alpha-1 protein (Homo sapiens) (UniProt P17302). Kind of test: Inhibition of Cx43 in hypoxic-acidic ion-shifted ringers solution-induced human cerebral microvascular endothelial cell model of ischaemic injury assessed as ATP release at 10 uM measured after 2 hrs by luciferin-luciferase based luminescence assay relative to control. More on the design: scale not given: the % may be the effect or the level left. The method in brief:
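hCMVEC (passages 8-17) seeded at 2 x 10^6/well on collagen-I (1 µg/cm²) and grown 48 h to a confluent monolayer. Washed in NR, then exposed 2 h in HAIR (pH 6.6, N₂-bubbled, low Ca²⁺, K-gluconate/NMDG) containing peptide at 10 µM. Supernatant diluted 1:10 in firefly luciferase mix and read at 560 nm against an ATP standard (0-50 nM). Expressed as % of HAIR-only, mean of n=3.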
For `CCCC(=O)OCCSC[C@H](NC(=O)[C@H](CC(C)C)NC(=O)[C@H](Cc1ccccc1)NC(=O)[C@H](CS)NC(=O)[C@H](CC(=O)O)NC(=O)[C@@H](N)C(C)C)C(=O)N[C@@H](CCCNC(=N)N)C(=O)N1CCC[C@H]1C(=O)N[C@H](C(=O)N[C@@H](CCC(=O)O)C(=O)N[C@@H](CCCCN)C(=O)N[C@H](C(=O)O)[C@@H](C)O)[C@@H](C)O` (H-VDCFLC(Ethyl(2-butanoyloxy))RPTEKT-OH), the result was inactive.

In the case of `CCCCCCCCCC(=O)OCCSC[C@H](NC(=O)[C@H](CC(C)C)NC(=O)[C@H](Cc1ccccc1)NC(=O)[C@H](CS)NC(=O)[C@H](CC(=O)O)NC(=O)[C@@H](N)C(C)C)C(=O)N[C@@H](CCCNC(=N)N)C(=O)N1CCC[C@H]1C(=O)N[C@H](C(=O)N[C@@H](CCC(=O)O)C(=O)N[C@@H](CCCCN)C(=O)N[C@H](C(=O)O)[C@@H](C)O)[C@@H](C)O` (H-VDCFLC(Ethyl(2-decanoyloxy))RPTEKT-OH), the outcome was inactive.

Consider `CCCCCCCCCCCCCCCC(=O)OCCSC[C@H](NC(=O)[C@H](CC(C)C)NC(=O)[C@H](Cc1ccccc1)NC(=O)[C@H](CS)NC(=O)[C@H](CC(=O)O)NC(=O)[C@@H](N)C(C)C)C(=O)N[C@@H](CCCNC(=N)N)C(=O)N1CCC[C@H]1C(=O)N[C@H](C(=O)N[C@@H](CCC(=O)O)C(=O)N[C@@H](CCCCN)C(=O)N[C@H](C(=O)O)[C@@H](C)O)[C@@H](C)O` (H-VDCFLC(Ethyl(2-palmitoyloxy))RPTEKT-OH), for which the outcome was inactive.

Consider `CCCCCCCCCCCCCCCCCC(=O)OCCSC[C@H](NC(=O)[C@H](CC(C)C)NC(=O)[C@H](Cc1ccccc1)NC(=O)[C@H](CS)NC(=O)[C@H](CC(=O)O)NC(=O)[C@@H](N)C(C)C)C(=O)N[C@@H](CCCNC(=N)N)C(=O)N1CCC[C@H]1C(=O)N[C@H](C(=O)N[C@@H](CCC(=O)O)C(=O)N[C@@H](CCCCN)C(=O)N[C@H](C(=O)O)[C@@H](C)O)[C@@H](C)O` (H-VDCFLC(Ethyl(2-stearoyloxy))RPTEKT-OH), for which the outcome was inactive.

For `CC(C)C[C@H](NC(=O)[C@H](Cc1ccccc1)NC(=O)[C@H](CS)NC(=O)[C@H](CC(=O)O)NC(=O)[C@@H](N)C(C)C)C(=O)N[C@@H](CO)C(=O)N[C@@H](CCCNC(=N)N)C(=O)N1CCC[C@H]1C(=O)N[C@@H](CSCCOC(=O)c1ccc(C(C)(C)C)cc1)C(=O)N[C@@H](CCC(=O)O)C(=O)N[C@@H](CCCCN)C(=O)N[C@H](C(=O)O)[C@@H](C)O` (H-VDCFLSRPC(CH2CH2OBz(4-tBu))EKT-OH), the outcome was inactive.

Turning to `CC(C)C[C@H](NC(=O)[C@H](Cc1ccccc1)NC(=O)[C@H](CS)NC(=O)[C@H](CC(=O)O)NC(=O)[C@@H](N)C(C)C)C(=O)N[C@@H](CO)C(=O)N[C@@H](CCCNC(=N)N)C(=O)N1CCC[C@H]1C(=O)N[C@@H](CSCCOC(=O)C(C)(C)C)C(=O)N[C@@H](CCC(=O)O)C(=O)N[C@@H](CCCCN)C(=O)N[C@H](C(=O)O)[C@@H](C)O` (H-VDCFLSRPC(Ethyl(2-OPiv))EKT-OH), the outcome was inactive.

Regarding `CCCC(=O)OCCSC[C@H](NC(=O)[C@@H]1CCCN1C(=O)[C@H](CCCNC(=N)N)NC(=O)[C@H](CO)NC(=O)[C@H](CC(C)C)NC(=O)[C@H](Cc1ccccc1)NC(=O)[C@H](CS)NC(=O)[C@H](CC(=O)O)NC(=O)[C@@H](N)C(C)C)C(=O)N[C@@H](CCC(=O)O)C(=O)N[C@@H](CCCCN)C(=O)N[C@H](C(=O)O)[C@@H](C)O` (H-VDCFLSRPC(Ethyl(2-butanoyloxy))EKT-OH), the result was inactive.

In the case of `CCCCCCCCCC(=O)OCCSC[C@H](NC(=O)[C@@H]1CCCN1C(=O)[C@H](CCCNC(=N)N)NC(=O)[C@H](CO)NC(=O)[C@H](CC(C)C)NC(=O)[C@H](Cc1ccccc1)NC(=O)[C@H](CS)NC(=O)[C@H](CC(=O)O)NC(=O)[C@@H](N)C(C)C)C(=O)N[C@@H](CCC(=O)O)C(=O)N[C@@H](CCCCN)C(=O)N[C@H](C(=O)O)[C@@H](C)O` (H-VDCFLSRPC(Ethyl(2-decanoyloxy))EKT-OH), the result was inactive.

Turning to `CCCCCCCCCCCCCCCC(=O)OCCSC[C@H](NC(=O)[C@@H]1CCCN1C(=O)[C@H](CCCNC(=N)N)NC(=O)[C@H](CO)NC(=O)[C@H](CC(C)C)NC(=O)[C@H](Cc1ccccc1)NC(=O)[C@H](CS)NC(=O)[C@H](CC(=O)O)NC(=O)[C@@H](N)C(C)C)C(=O)N[C@@H](CCC(=O)O)C(=O)N[C@@H](CCCCN)C(=O)N[C@H](C(=O)O)[C@@H](C)O` (H-VDCFLSRPC(Ethyl(2-palmitoyloxy))EKT-OH), the Activity was 102%.

As for `CCCCCCCCCCCCCCCCCC(=O)OCCSC[C@H](NC(=O)[C@@H]1CCCN1C(=O)[C@H](CCCNC(=N)N)NC(=O)[C@H](CO)NC(=O)[C@H](CC(C)C)NC(=O)[C@H](Cc1ccccc1)NC(=O)[C@H](CS)NC(=O)[C@H](CC(=O)O)NC(=O)[C@@H](N)C(C)C)C(=O)N[C@@H](CCC(=O)O)C(=O)N[C@@H](CCCCN)C(=O)N[C@H](C(=O)O)[C@@H](C)O` (H-VDCFLSRPC(Ethyl(2-stearoyloxy))EKT-OH), the Activity was 102%.

Consider `CC(C)C[C@H](NC(=O)[C@H](Cc1ccccc1)NC(=O)[C@H](CS)NC(=O)[C@H](CC(=O)O)NC(=O)[C@@H](N)C(C)C)C(=O)N[C@@H](CO)C(=O)N[C@@H](CCCNC(=N)N)C(=O)N1CCC[C@H]1C(=O)N[C@H](C(=O)N[C@@H](CSCCOC(=O)c1ccc(C(C)(C)C)cc1)C(=O)N[C@@H](CCCCN)C(=O)N[C@H](C(=O)O)[C@@H](C)O)[C@@H](C)O` (H-VDCFLSRPTC(CH2CH2OBz(4-tBu))KT-OH), for which the outcome was inactive.

Turning to `CC(C)C[C@H](NC(=O)[C@H](Cc1ccccc1)NC(=O)[C@H](CS)NC(=O)[C@H](CC(=O)O)NC(=O)[C@@H](N)C(C)C)C(=O)N[C@@H](CO)C(=O)N[C@@H](CCCNC(=N)N)C(=O)N1CCC[C@H]1C(=O)N[C@H](C(=O)N[C@@H](CSCCOC(=O)C(C)(C)C)C(=O)N[C@@H](CCCCN)C(=O)N[C@H](C(=O)O)[C@@H](C)O)[C@@H](C)O` (H-VDCFLSRPTC(Ethyl(2-OPiv))KT-OH), the outcome was inactive.

Take `CCCC(=O)OCCSC[C@H](NC(=O)[C@@H](NC(=O)[C@@H]1CCCN1C(=O)[C@H](CCCNC(=N)N)NC(=O)[C@H](CO)NC(=O)[C@H](CC(C)C)NC(=O)[C@H](Cc1ccccc1)NC(=O)[C@H](CS)NC(=O)[C@H](CC(=O)O)NC(=O)[C@@H](N)C(C)C)[C@@H](C)O)C(=O)N[C@@H](CCCCN)C(=O)N[C@H](C(=O)O)[C@@H](C)O` (H-VDCFLSRPTC(Ethyl(2-butanoyloxy))KT-OH): the Activity came out at 32%.

For `CCCCCCCCCC(=O)OCCSC[C@H](NC(=O)[C@@H](NC(=O)[C@@H]1CCCN1C(=O)[C@H](CCCNC(=N)N)NC(=O)[C@H](CO)NC(=O)[C@H](CC(C)C)NC(=O)[C@H](Cc1ccccc1)NC(=O)[C@H](CS)NC(=O)[C@H](CC(=O)O)NC(=O)[C@@H](N)C(C)C)[C@@H](C)O)C(=O)N[C@@H](CCCCN)C(=O)N[C@H](C(=O)O)[C@@H](C)O` (H-VDCFLSRPTC(Ethyl(2-decanoyloxy))KT-OH), the Activity turned out to be 96%.

With `CCCCCCCCCCCCCCCC(=O)OCCSC[C@H](NC(=O)[C@@H](NC(=O)[C@@H]1CCCN1C(=O)[C@H](CCCNC(=N)N)NC(=O)[C@H](CO)NC(=O)[C@H](CC(C)C)NC(=O)[C@H](Cc1ccccc1)NC(=O)[C@H](CS)NC(=O)[C@H](CC(=O)O)NC(=O)[C@@H](N)C(C)C)[C@@H](C)O)C(=O)N[C@@H](CCCCN)C(=O)N[C@H](C(=O)O)[C@@H](C)O` (H-VDCFLSRPTC(Ethyl(2-palmitoyloxy))KT-OH), the Activity was determined as 114%.

With `CCCCCCCCCCCCCCCCCC(=O)OCCSC[C@H](NC(=O)[C@@H](NC(=O)[C@@H]1CCCN1C(=O)[C@H](CCCNC(=N)N)NC(=O)[C@H](CO)NC(=O)[C@H](CC(C)C)NC(=O)[C@H](Cc1ccccc1)NC(=O)[C@H](CS)NC(=O)[C@H](CC(=O)O)NC(=O)[C@@H](N)C(C)C)[C@@H](C)O)C(=O)N[C@@H](CCCCN)C(=O)N[C@H](C(=O)O)[C@@H](C)O` (H-VDCFLSRPTC(Ethyl(2-stearoyloxy))KT-OH), the Activity stood at 83.7%.

For `CC(C)C[C@H](NC(=O)[C@H](Cc1ccccc1)NC(=O)[C@H](CS)NC(=O)[C@H](CC(=O)O)NC(=O)[C@@H](N)C(C)C)C(=O)N[C@@H](CO)C(=O)N[C@@H](CCCNC(=N)N)C(=O)N1CCC[C@H]1C(=O)N[C@H](C(=O)N[C@@H](CCC(=O)O)C(=O)N[C@@H](CCCCN)C(=O)N[C@@H](CSCCOC(=O)c1ccc(C(C)(C)C)cc1)C(=O)O)[C@@H](C)O` (H-VDCFLSRPTEKC(CH2CH2OBz(4-tBu))-OH), the result was inactive.

As for `CC(C)C[C@H](NC(=O)[C@H](Cc1ccccc1)NC(=O)[C@H](CS)NC(=O)[C@H](CC(=O)O)NC(=O)[C@@H](N)C(C)C)C(=O)N[C@@H](CO)C(=O)N[C@@H](CCCNC(=N)N)C(=O)N1CCC[C@H]1C(=O)N[C@H](C(=O)N[C@@H](CCC(=O)O)C(=O)N[C@@H](CCCCN)C(=O)N[C@@H](CSCCOC(=O)C(C)(C)C)C(=O)O)[C@@H](C)O` (H-VDCFLSRPTEKC(Ethyl(2-OPiv))-OH), the result was inactive.

For the compound `CCCC(=O)OCCSC[C@H](NC(=O)[C@H](CCCCN)NC(=O)[C@H](CCC(=O)O)NC(=O)[C@@H](NC(=O)[C@@H]1CCCN1C(=O)[C@H](CCCNC(=N)N)NC(=O)[C@H](CO)NC(=O)[C@H](CC(C)C)NC(=O)[C@H](Cc1ccccc1)NC(=O)[C@H](CS)NC(=O)[C@H](CC(=O)O)NC(=O)[C@@H](N)C(C)C)[C@@H](C)O)C(=O)O` (H-VDCFLSRPTEKC(Ethyl(2-butanoyloxy))-OH), the outcome was inactive.

Turning to `CCCCCCCCCC(=O)OCCSC[C@H](NC(=O)[C@H](CCCCN)NC(=O)[C@H](CCC(=O)O)NC(=O)[C@@H](NC(=O)[C@@H]1CCCN1C(=O)[C@H](CCCNC(=N)N)NC(=O)[C@H](CO)NC(=O)[C@H](CC(C)C)NC(=O)[C@H](Cc1ccccc1)NC(=O)[C@H](CS)NC(=O)[C@H](CC(=O)O)NC(=O)[C@@H](N)C(C)C)[C@@H](C)O)C(=O)O` (H-VDCFLSRPTEKC(Ethyl(2-decanoyloxy))-OH), the result was inactive.
